In one experiment the test system is MV4-11. The experiment can be described thus: Antiproliferative activity against human MV411 cells.
Experiment [1] has as its system BaF3. The experiment can be described thus: Antiproliferative activity against […] BaF3 cells at 10 uM. The format is functional.
Experiment [2] has as its system BaF3. The experiment can be described thus: Antiproliferative activity against human BaF3 cells expressing FLT3. As to conditions: Mus musculus.
Experiment [3] concerns the target Platelet-derived growth factor receptor beta (Homo sapiens, UniProt P09619). The experiment can be described thus: Inhibition of PDGFRbeta.
A short description of experiment [4]: Inhibition of c-fms. Details: species or system Homo sapiens.
In experiment [5] the target is ALK tyrosine kinase receptor (Homo sapiens) (UniProt Q9UM73). The experiment can be described thus: Inhibition of ALK at 3 uM. Put shortly:
(§1)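 Run in an external kinase selectivity panel at 3 µM compound with 100 µM ATP. Reported as percent inhibition.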

For experiment [6], the target named is Tyrosine-protein kinase Fes/Fps (Homo sapiens) (UniProt P07332). The experiment can be described thus: Inhibition of FES at 3 uM. In a few lines:
as §1

Experiment [7] has as its target Mast/stem cell growth factor receptor Kit (Homo sapiens, UniProt P10721). The experiment can be described thus: Inhibition of c-kit.

SMILES strings stand for the structures. A value given as a limit tells only on which side of the number the result lay.

ALK tyrosine kinase receptor (Homo sapiens), sequence (Q9UM73 19-1620 limits assumed): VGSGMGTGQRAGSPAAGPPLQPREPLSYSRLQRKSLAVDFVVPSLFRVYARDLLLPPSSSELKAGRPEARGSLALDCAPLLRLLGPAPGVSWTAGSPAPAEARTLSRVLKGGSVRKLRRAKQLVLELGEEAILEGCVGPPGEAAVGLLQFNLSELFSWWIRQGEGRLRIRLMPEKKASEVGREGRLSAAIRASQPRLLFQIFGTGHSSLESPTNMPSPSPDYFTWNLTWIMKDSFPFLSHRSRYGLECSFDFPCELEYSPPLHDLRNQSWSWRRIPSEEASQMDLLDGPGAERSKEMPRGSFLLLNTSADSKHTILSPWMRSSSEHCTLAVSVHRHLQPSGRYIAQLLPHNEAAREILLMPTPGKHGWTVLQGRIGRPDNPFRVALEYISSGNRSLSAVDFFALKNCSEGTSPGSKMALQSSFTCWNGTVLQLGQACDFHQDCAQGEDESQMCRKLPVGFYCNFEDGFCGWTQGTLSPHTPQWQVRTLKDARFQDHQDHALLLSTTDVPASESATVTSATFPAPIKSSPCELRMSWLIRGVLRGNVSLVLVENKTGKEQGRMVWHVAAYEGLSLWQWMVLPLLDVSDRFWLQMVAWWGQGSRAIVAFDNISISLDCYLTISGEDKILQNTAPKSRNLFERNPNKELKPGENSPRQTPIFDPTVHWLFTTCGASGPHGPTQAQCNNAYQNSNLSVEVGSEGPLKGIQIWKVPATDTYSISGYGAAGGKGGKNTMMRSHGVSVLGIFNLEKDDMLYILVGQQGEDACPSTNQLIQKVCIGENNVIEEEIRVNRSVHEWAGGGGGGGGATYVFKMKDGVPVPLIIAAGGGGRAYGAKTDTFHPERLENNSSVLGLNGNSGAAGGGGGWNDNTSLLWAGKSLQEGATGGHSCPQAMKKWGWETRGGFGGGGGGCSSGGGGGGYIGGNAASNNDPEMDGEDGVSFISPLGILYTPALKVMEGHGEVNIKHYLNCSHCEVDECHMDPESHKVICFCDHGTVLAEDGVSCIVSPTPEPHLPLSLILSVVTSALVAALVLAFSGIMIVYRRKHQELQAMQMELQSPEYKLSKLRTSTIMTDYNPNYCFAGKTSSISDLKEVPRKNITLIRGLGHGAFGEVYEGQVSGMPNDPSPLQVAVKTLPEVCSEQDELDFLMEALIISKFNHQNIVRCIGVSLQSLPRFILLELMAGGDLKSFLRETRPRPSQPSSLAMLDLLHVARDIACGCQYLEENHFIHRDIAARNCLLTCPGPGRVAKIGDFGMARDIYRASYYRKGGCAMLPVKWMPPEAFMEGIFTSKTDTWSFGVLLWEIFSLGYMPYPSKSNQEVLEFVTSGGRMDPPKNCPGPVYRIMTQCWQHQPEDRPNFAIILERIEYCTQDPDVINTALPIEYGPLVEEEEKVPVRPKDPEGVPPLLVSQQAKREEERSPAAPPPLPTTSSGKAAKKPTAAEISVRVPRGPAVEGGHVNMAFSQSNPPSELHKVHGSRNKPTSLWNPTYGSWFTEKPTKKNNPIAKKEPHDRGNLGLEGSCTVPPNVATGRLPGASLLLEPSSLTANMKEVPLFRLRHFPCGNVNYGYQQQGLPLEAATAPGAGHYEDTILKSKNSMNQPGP
Tyrosine-protein kinase Fes/Fps (Homo sapiens), sequence (P07332 whole entry): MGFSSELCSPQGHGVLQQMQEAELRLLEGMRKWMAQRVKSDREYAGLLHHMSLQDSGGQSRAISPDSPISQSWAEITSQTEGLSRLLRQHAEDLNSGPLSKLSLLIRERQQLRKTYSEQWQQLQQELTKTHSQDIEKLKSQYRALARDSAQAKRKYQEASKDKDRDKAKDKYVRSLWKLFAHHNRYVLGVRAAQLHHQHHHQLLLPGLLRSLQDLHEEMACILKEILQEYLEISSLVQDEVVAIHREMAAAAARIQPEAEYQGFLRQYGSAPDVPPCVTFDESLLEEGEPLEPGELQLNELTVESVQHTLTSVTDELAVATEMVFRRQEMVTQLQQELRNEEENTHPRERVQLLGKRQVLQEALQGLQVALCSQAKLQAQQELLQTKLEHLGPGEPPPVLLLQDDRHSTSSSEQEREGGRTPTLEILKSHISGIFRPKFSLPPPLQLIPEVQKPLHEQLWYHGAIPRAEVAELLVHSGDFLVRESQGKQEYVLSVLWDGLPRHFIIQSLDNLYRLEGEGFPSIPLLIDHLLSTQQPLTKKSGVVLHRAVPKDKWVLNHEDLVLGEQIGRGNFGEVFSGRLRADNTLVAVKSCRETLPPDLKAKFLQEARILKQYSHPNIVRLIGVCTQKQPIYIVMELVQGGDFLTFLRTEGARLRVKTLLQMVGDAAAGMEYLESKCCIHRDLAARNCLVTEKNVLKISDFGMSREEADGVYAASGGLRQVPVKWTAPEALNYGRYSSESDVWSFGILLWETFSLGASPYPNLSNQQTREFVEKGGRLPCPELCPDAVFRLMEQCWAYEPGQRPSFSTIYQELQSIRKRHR
Mast/stem cell growth factor receptor Kit, sequence (P10721 whole entry): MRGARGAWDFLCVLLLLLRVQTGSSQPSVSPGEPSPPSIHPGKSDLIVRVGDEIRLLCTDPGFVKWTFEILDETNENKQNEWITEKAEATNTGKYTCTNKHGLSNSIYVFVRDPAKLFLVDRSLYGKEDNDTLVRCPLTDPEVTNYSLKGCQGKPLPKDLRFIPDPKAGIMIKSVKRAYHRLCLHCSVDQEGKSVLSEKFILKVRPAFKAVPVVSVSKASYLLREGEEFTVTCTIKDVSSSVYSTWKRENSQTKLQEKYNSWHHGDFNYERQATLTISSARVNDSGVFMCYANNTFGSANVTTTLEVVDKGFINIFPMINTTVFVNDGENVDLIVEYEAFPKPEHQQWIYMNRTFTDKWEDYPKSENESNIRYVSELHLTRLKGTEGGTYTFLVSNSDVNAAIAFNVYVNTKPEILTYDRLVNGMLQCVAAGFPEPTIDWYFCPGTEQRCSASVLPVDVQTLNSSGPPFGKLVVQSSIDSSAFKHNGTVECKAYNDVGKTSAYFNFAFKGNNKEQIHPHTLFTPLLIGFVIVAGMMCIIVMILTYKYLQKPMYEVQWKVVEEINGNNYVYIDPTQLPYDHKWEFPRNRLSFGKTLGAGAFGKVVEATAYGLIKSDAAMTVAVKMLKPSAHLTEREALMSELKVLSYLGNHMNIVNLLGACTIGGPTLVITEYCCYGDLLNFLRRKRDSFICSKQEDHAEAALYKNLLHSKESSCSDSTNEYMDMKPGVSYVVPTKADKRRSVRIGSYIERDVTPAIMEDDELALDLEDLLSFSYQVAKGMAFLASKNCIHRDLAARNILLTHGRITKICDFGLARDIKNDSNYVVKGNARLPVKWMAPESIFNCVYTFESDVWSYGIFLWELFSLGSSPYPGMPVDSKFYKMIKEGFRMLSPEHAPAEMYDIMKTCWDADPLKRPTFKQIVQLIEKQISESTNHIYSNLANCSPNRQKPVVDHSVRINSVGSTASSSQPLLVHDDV
Platelet-derived growth factor receptor beta, sequence (P09619 whole entry): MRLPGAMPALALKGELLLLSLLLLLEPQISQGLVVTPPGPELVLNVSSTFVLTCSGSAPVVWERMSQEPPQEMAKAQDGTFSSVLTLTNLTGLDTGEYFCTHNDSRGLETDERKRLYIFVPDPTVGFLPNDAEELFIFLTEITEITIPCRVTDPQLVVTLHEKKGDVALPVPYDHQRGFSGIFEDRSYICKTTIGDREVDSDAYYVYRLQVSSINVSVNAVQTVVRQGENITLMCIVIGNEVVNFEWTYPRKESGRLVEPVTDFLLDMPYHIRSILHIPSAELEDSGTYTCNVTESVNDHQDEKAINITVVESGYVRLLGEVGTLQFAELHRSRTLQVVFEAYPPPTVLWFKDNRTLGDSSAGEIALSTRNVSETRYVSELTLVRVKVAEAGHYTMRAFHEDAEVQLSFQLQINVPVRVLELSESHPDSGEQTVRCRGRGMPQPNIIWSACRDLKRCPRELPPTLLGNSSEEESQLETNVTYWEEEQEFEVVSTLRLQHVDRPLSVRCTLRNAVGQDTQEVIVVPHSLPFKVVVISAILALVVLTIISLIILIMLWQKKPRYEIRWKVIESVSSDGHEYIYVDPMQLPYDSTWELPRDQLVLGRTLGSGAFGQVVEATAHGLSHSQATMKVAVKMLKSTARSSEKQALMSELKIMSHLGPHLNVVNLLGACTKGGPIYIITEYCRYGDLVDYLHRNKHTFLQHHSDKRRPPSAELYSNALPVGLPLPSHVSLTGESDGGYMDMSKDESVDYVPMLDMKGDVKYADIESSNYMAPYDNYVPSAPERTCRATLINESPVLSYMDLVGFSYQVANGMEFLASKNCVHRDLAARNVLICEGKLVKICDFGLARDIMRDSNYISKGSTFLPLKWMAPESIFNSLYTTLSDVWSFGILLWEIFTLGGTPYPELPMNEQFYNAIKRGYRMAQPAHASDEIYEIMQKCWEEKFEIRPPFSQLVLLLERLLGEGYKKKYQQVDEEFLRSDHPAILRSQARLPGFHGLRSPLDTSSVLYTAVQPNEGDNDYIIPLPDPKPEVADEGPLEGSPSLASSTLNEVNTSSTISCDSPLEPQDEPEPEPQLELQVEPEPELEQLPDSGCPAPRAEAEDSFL

One may read the IC50 as the concentration at which inhibition is half-maximal. A low value points to greater potency in that assay. In turn, `CS(=O)(=O)NCCO/N=C/c1c(N)ncnc1N1CCN(C(=O)Nc2ccc(N3CCCC3)cc2)CC1` gave an IC50 in the experiment on MV4-11 of 554 nM.

`CO/N=C/c1c(N)ncnc1N1CCN(C(=O)Nc2ccc(N3CCOCC3)cc2)CC1` yielded an IC50 with MV4-11 of 515 nM. The same compound showed an Activity in the experiment on BaF3 [1] of less than 50%.

In turn, `CO/N=C/c1c(N)ncnc1N1CCN(C(=O)Nc2ccc(N3CCCC3)cc2)CC1` returned an IC50 with MV4-11 of 99 nM.

For `CCO/N=C/c1c(N)ncnc1N1CCN(C(=O)Nc2ccc(OC3CCC3)nc2)CC1`, the IC50 in the experiment on MV4-11 worked out at 65 nM.

For `CC(C)Oc1ccc(NC(=O)N2CCN(c3ncnc(N)c3/C=N/OCC(=O)N3CCOCC3)CC2)cc1`, in the experiment on MV4-11, the IC50 came out at 268 nM.

On to `CC(C)Oc1ccc(NC(=O)N2CCN(c3ncnc(N)c3/C=N/OCCN3CCOCC3)CC2)cc1`, for which the IC50 in the experiment with MV4-11 came to 177 nM.

For the compound `CO/N=C/c1c(N)ncnc1N1CCN(C(=O)Nc2ccc(N3CCCCC3)cc2)CC1`, the IC50 in the experiment with BaF3 [2] was found to be 153 nM; in the experiment on MV4-11, 89 nM.

Turning to `CCO/N=C/c1c(N)ncnc1N1CCN(C(=O)Nc2ccc(OC(C)C)cc2)CC1`, the IC50 with MV4-11 was 77 nM.

Consider `CO/N=C/c1c(N)ncnc1N1CCN(C(=O)Nc2ccc(C3CCCCC3)cc2)CC1`, for which it took 52 nM to reach half-maximal inhibition in the experiment with MV4-11 (IC50).

The term inhibition denotes the change of the read-out against control, counted positive when it falls. Low values mean a response near the control, high ones a response far below the control. In the case of `CO/N=C/c1c(N)ncnc1N1CCN(C(=O)Nc2ccc(OC(C)C)cc2)CC1`, the IC50 in experiment [3] came to 10700 nM; in experiment [4], 1280 nM; in the experiment on MV4-11, 79 nM; in experiment [7], 10.5 nM. Also, the inhibition in experiment [5] was 31%; in experiment [6], 34%.

`Nc1ncnc(N2CCN(C(=O)Nc3ccc(N4CCCC4)cc3)CC2)c1/C=N/OCC(=O)N1CCOCC1` returned an IC50 with MV4-11 of 458 nM.

With `CO/N=C/c1c(N)ncnc1N1CCN(C(=O)Nc2ccc(Oc3ccccc3)cc2)CC1`, the IC50 in the experiment on MV4-11 came to 86 nM.

Turning to `CO/N=C/c1c(N)ncnc1N1CCN(C(=O)Nc2ccc(N(C)C)cc2)CC1`, the IC50 with MV4-11 turned out to be 472 nM.

Consider `CO/N=C/c1c(N)ncnc1N1CCN(C(=O)Nc2ccc(OC3CCC3)nc2)CC1`, for which, in the experiment on MV4-11, the IC50 was 111 nM.

For the compound `CO/N=C/c1c(N)ncnc1N1CCN(C(=O)Nc2ccc(C(C)C)cc2)CC1`, the IC50 in the experiment on BaF3 [2] stood at 8 nM; with MV4-11, 78 nM.

In the experiment on MV4-11, `CO/N=C/c1c(N)ncnc1N1CCN(C(=O)Nc2ccc(Cl)cc2)CC1` gave an IC50 of more than 1000 nM. Moreover, in the experiment on BaF3 [1], the Activity was less than 50%.

For `Nc1ncnc(N2CCN(C(=O)Nc3ccc(N4CCCC4)cc3)CC2)c1/C=N/OCCN1CCOCC1`, the midpoint of inhibition in the experiment with MV4-11, the IC50, lay at 362 nM.

With `CC(C)Oc1ccc(NC(=O)N2CCN(c3ncnc(N)c3/C=N/OCCNS(C)(=O)=O)CC2)cc1`, in the experiment on MV4-11, inhibition was half-maximal at 415 nM (IC50).

Compound `CO/N=C/c1c(N)ncnc1N1CCN(C(=O)Nc2ccc(OC3CCCC3)nc2)CC1` registered an IC50 in the experiment on MV4-11 of 112 nM.

As to `CCO/N=C/c1c(N)ncnc1N1CCN(C(=O)Nc2ccc(N3CCCCC3)cc2)CC1`, half-maximal inhibition in the experiment with MV4-11 (IC50) was put at 58 nM.

`CC(C)Oc1ccc(NC(=O)N2CCN(c3ncnc(N)c3/C=N/OCCCO)CC2)cc1` gave an IC50 with MV4-11 of 283 nM. Against the preceding compound, the IC50 is about 4.9-fold higher.

The record behind these values is ChEMBL document CHEMBL1149650, “4-Amino-6-piperazin-1-yl-pyrimidine-5-carbaldehyde oximes as potent FLT-3 inhibitors” (Bioorg Med Chem Lett, 2007).
